Source: PubChem BioAssay
Diaph act CS = activates diaphorase or chemically reduces, flagging diaphorase assay artifacts; 190,000 compounds, 0.005% hits; activation factor at 20 µM; Diaphorase/resazurin coupled assay, resorufin fluorescence, 16 min; active compounds read high; 1 = vehicle wells, 0 = NADH-free wells;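 active = diaphorase activity raised at least twofold by the compound at 20 µM; inactive = activation factor below 2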
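Material: Clostridium kluyveri diaphorase, purified enzyme; Quantity: enzyme 0.07 U/mL final; Medium: HEPES pH 7.4 buffer with MgCl2 and Tween 20; Dosing: single compound dose of 20 µM, 1% DMSO final; Schedule: 16 min reaction at room temperature; Measured by: red resorufin fluorescence at 544/590 nm excitation/emission.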
PfGluPho inh = PfG6PD (Plasmodium falciparum) enzyme inhibition | PfGluPho enzyme, NADPH resazurin-diaphorase fluorescence | inhibition, % at 20 µM | 350,000 compounds, 0.78% hits | AID 504690;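 active = inhibition reaching at least a set limit at 20 µM in the primary screen, cut at about 59% in these data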;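 note: 0% = DMSO wells with substrate and 100% = DMSO wells lacking glucose-6-phosphate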
Diaphorase inh = inhibits diaphorase or chemically oxidizes, flagging diaphorase assay artifacts; diaphorase resazurin-to-resorufin fluorescence, NADH, 16 min; bacterial (C. kluyveri) enzyme, not human; inhibition, % at 20 µM; 190,000 compounds, 0.69% hits;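 active = primary screen inhibition at 20 µM above a set limit, cut at about 50% in these data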;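 note: plate controls were DMSO with full reaction for no effect and wells lacking NADH for full effect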
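System: Diaphorase enzyme from Clostridium kluyveri | Amount: Enzyme working solution with 0.14 U/mL diaphorase | Benchmarks: No-NADH positive control and DMSO neutral control | Signal: Fluorescence of resorufin formed from resazurin, Ex 544/Em 590 nm | Schedule: 16-min room-temperature incubation before reading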
G6PDH CS = L. mesenteroides G6PDH inhibition counter-screen; Purified L. mesenteroides G6PDH, diaphorase/resazurin coupled fluorescence, 45 min; inhibition, % at 5 µM; 200,000 compounds, 0.12% hits; in the data active = inhibition above about 50%
HKDC1 inh = blocks human hexokinase HKDC1 activity. recombinant HKDC1, G6PDH/diaphorase resazurin coupled fluorescence. inhibition, % at 20 µM. 340,000 compounds, 0.16% hits. Q2TB90;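 active = inhibition above about 35% when tested at 20 µM, limit read from the data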;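 note: plate controls were DMSO wells with enzyme for no effect and DMSO wells lacking enzyme for full effect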
Target sequence (Q2TB90 whole entry, looked up): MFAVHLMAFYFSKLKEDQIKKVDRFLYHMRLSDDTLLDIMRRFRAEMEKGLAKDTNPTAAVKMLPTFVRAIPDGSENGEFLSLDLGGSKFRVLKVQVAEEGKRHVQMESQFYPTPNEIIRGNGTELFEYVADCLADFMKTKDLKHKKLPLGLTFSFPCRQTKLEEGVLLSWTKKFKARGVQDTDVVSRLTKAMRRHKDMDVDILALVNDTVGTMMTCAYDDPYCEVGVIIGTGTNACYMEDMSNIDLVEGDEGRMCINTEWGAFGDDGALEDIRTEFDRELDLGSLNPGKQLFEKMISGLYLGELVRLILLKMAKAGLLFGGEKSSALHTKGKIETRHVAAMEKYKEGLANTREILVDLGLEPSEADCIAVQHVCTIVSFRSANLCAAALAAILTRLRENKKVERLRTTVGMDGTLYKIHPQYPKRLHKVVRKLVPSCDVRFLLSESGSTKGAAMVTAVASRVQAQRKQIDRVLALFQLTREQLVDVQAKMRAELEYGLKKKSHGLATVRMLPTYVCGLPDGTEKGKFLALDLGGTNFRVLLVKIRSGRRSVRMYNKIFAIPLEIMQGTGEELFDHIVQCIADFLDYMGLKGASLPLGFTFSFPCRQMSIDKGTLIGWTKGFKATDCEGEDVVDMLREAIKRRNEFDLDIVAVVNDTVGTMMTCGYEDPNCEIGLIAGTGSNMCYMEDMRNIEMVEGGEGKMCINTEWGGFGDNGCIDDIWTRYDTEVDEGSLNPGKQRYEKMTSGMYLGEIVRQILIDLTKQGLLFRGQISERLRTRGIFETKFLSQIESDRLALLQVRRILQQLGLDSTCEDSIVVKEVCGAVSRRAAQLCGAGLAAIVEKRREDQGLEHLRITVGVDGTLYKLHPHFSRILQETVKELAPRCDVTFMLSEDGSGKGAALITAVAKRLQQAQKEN
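Test system: recombinant HKDC1 (HK5) hexokinase enzyme, produced in-house; Amount: enzyme 5 µg/mL final; Buffer or medium: Tris pH 8.0 buffer with MgCl2, Tween-20, BSA, BME; Reagent: glucose and ATP substrates; Doses: 20 µM test compound, 1% DMSO; Incubation: 90 min reaction incubation at room temperature, dark; Detection: resorufin fluorescence at 613 nm.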
PfG6PD confirm = PfG6PD inhibition, single-dose confirmed | 2,400 compounds, 34% hits | shares compounds with PfGluPho inh | recombinant PfGluPho, NADPH-diaphorase-resazurin fluorescence | inhibition, % at 20 µM;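 active = inhibition of at least 50% at 20 µM in any single replicate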;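 note: 0% = DMSO with substrate and 100% = DMSO lacking glucose-6-phosphate substrate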
Diaphorase 10uM = diaphorase inhibition or oxidation at 10 uM NADPH; shares compounds with PfGluPho inh; diaphorase-coupled resazurin reduction, fluorescence, NADPH 10 uM; inhibition, % at 20 µM; 820 compounds, 39% hits; AID 504862;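 active = average inhibition reaching 50% or more with the compound at 20 µM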;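 note: resorufin red fluorescence formed as diaphorase reduces resazurin using NADPH; 0% = DMSO with enzyme and 100% = DMSO without enzyme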
Diaphorase 30uM = inhibits diaphorase or oxidizes, flagging false PfG6PD hits | 820 compounds, 29% hits | AID 504863 | inhibition, % at 20 µM | shares compounds with PfGluPho inh | Diaphorase/resazurin coupled assay, resorufin fluorescence, 30 uM NADPH;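 active = inhibition averaging 50% or more, tested at 20 µM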;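 note: 0% = DMSO with enzyme and 100% = DMSO wells lacking diaphorase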
* = called active by the depositor; / = no result shown. Most compounds without a hit are left out; they make up all but 1.2% or so of the library.

SMILES	Diaph act CS	PfGluPho inh	Diaphorase inh	G6PDH CS	HKDC1 inh	PfG6PD confirm	others
O=C(CSc1ncn[nH]1)Nc1ccccc1Sc1ccc(Cl)cc1	0.8	110*	18	7	-2	68*	Diaphorase 10uM=59*;Diaphorase 30uM=57*
Cc1ccc(S(=O)(=O)N2CCOCC2)cc1C(=O)OCC(=O)Nc1ccc2[nH]c(=O)[nH]c2c1	/	9	/	/	5	/
Cc1cc2nc3ccc(N(C)C)cc3nc2cc1N	/	79*	/	/	24	32
Cc1ccccc1/C=N/N1C(=O)CSC1=S	/	-6	/	/	0	/
CCOC(=O)/C(=C\c1cccc(O)c1)c1nc2sc(C)c(C)c2c(=O)[nH]1	0.9	69*	12	-10	3	20
CN1CCSc2ccc(C(=O)NCc3ccccc3F)cc21	/	63*	/	/	-5	14
COc1ccc(Cl)cc1NC(=O)CN(C)C(=O)Cc1ccc2c(c1)CCC2	/	84*	/	/	4	57*	Diaphorase 10uM=53*;Diaphorase 30uM=52*
Cc1ccc(C2(C)NC(=O)N(CC(=O)Nc3nc(-c4ccccn4)cs3)C2=O)cc1 (stereo unspecified)	/	72*	/	/	8	36
CN1CCN(C(=S)c2ccc([N+](=O)[O-])cc2)CC1	1	61*	2	4	-15	55*	Diaphorase 10uM=-18;Diaphorase 30uM=-25
Clc1cccc(Nc2ncnc3c2cnn3-c2ccccc2)c1	1	83*	1	-7	-1	-9
CC1OC2(C)OC(=N)C1(C#N)C(C#N)(C#N)C2c1ccccc1 (stereo unspecified)	0.9	-3	11	-6	-2	/
CCC1NC(=O)c2cccnc2-n2c1nc1cc(OC)c(OC)cc1c2=O (stereo unspecified)	/	6	/	/	/	/
O=C(Nc1nc2ccccc2n1Cc1ccccc1)c1ccco1	1	80*	0	17	-2	45
COC(=O)C1=C(C(=O)OC)SC2(S1)C(C(=O)OC)=C(C(=O)OC)SC1=C2c2cc(C)ccc2NC1(C)C	0.9	72*	11	7	-19	26
O=C(Nc1ccc(Oc2cccnc2)cc1)c1cccc([N+](=O)[O-])c1	0.9	61*	15	3	4	29
CCCCN1C(=O)C2ON(c3ccccc3C)C(c3ccco3)C2C1=O (stereo unspecified)	0.9	73*	8	-4	3	19
CN(C(=O)c1ccc(NC(=O)Cc2ccc(NC(=O)C3CCCN(S(=O)(=O)c4cccc([N+](=O)[O-])c4)C3)cc2)cc1)C1CCCC1 (stereo unspecified)	/	-24	/	/	-1	/
Clc1ccc2nc(SCc3nnc(-c4ccccc4)o3)[nH]c2c1	0.7	113*	29	12	8	44
O=C(O)c1ccc(NCCc2ccc(Cl)cc2)c([N+](=O)[O-])c1	1	-15	5	3	1	/
CC(=O)c1ccc(OCCCCOc2ccc(C(C)=O)cc2)cc1	/	-8	/	/	1	/
COc1ccccc1OCCCn1cc(C#N)c2ccccc21	0.9	113*	11	15	3	69*	Diaphorase 10uM=65*;Diaphorase 30uM=58*
C=CCc1cccc(/C=N/NC(=O)c2ccccc2Br)c1O	1	75*	1	-1	-15	27
Cn1cc(C(=O)NCc2ccc(Cl)cc2)c(=O)c2cc(S(=O)(=O)N3CCOCC3)ccc21	/	11	/	/	1	/
Cc1cnc(CNC(=O)CC2C(=O)NCCN2Cc2cccc(F)c2F)cn1 (stereo unspecified)	/	-16	/	/	-3	/
O=C(Nc1nnc(COc2ccc(Cl)cc2)s1)c1ccco1	0.9	66*	9	7	-13	36
SMILES	Diaph act CS	PfGluPho inh	Diaphorase inh	G6PDH CS	HKDC1 inh	PfG6PD confirm	others
COc1cc(C(=O)NC(=S)Nc2cccc(-c3cc4ccccc4oc3=O)c2)cc(OC)c1OC	0.8	-12	15	0	-3	/
Cc1ccc(NC(=O)CSC(C)c2nc3ccccc3c(=O)[nH]2)cc1 (stereo unspecified)	/	37	/	/	-2	/
Cc1c(C(=O)c2ccc(F)cc2F)c2ccccn2c1CCc1ccccn1	/	17	/	/	/	/
CCCOc1ccc2oc(=O)c3c(c2c1)CCCN3C(=O)CN1CCc2ccccc2C1	0.7	60*	27	14	3	27
N#C/C(=C\c1ccc(N2CCOCC2)o1)c1ccccc1	0.9	48	5	5	-9	/
CCCCn1c(SCC(=O)N2CCCC2)nc2cc(S(N)(=O)=O)ccc21	1.1	-2	-8	5	5	/
COCCn1c(C)cc(C(=O)COC(=O)/C=C/c2c(C)nn(C3CCS(=O)(=O)C3)c2Cl)c1C (stereo unspecified)	/	17	/	/	0	/
CCOC(=O)C1CCCN(/C=C2\SC(=S)N(CC)C2=O)C1 (stereo unspecified)	/	0	/	/	2	/
CCCCN(C(=O)c1cccc(S(=O)(=O)N(CC)c2ccccc2)c1)c1c(N)n(CC(C)C)c(=O)[nH]c1=O	/	-10	/	/	-7	/
CN(N)C(=S)Nc1ccc(Cl)cc1	1	6	3	3	-10	/
CN(C)CC1CCC/C(=C/c2ccc(Cl)cc2)C1=O (stereo unspecified)	/	60*	/	/	31	21
Cc1ccc(-c2nc(CN(C)Cc3cccc4cnccc34)c(C)o2)s1	0.8	4	20	17	-5	/
Cc1cc([N+](=O)[O-])nn1CCCC(=O)Nc1c(C)n(C)n(-c2ccccc2)c1=O	1.1	-4	-7	12	1	/
O=C(O)c1ccccc1C(=O)Nc1nccs1	1	-1	4	0	2	/
Cc1ccccc1OCC(=O)N/N=C/c1cn(C)c2ccccc12	/	64*	/	/	4	24
CCOc1ccc2c(c1)/C(=N/N1C(=O)c3ccccc3C1=O)C(=O)N2	1.2	3	-15	6	-2	/
